ChEMBL document CHEMBL5661979, “Pharmacological inhibition of BMK1 suppresses tumor growth through promyelocytic leukemia protein” (Cancer Cell, 2010)
pIC50: −log10 of the molar value. The source made the active and inactive calls. The rule behind the calls is not given here.

Assays:
[1] = target: Mitogen-activated protein kinase; ERK1/ERK2 (Homo sapiens) (UniProt P27361+P28482); assay: Inhibition of ERK1/2 in human HeLa cells assessed as reduction in EGF-induced ERK1/2 phosphorylation level at T202/Y204 residue at 1 to 5 uM pre incubated for 1 hr followed by EGF stimulation and measured after 17 mins by Western blot analysis; assay type: cell-based; details: dose 1-5 µM, time 77.0 min
[2] = target: Cyclin-dependent kinase 9 (Homo sapiens, UniProt P50750); assay: Inhibition of CDK9 in human HeLa cells lysate at 2 uM pre incubated for 15 mins followed by ADP acyl phosphate probe addition and measured after 10 mins by LC-MS/MS analysis relative to control; assay type: subcellular; details: time 25.0 min
Outline: (§1)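 KiNativ profiling in HeLa lysate (5 mg/mL total protein). Lysate incubated 15 min with inhibitor at 50, 10, 2, 0.8 or 0 μM. ATP or ADP acylphosphate probe then added (5 μM final) and reacted 10 min. Reaction stopped with urea and analysed by targeted MS, using up to four fragment ions per kinase peptide-probe conjugate. % inhibition taken against untreated lysate. Run in duplicate.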

[3] = target: T1, Dual specificity mitogen-activated protein kinase kinase 6 (Homo sapiens) (UniProt P52564); assay: Inhibition of MAP2K6 in human HeLa cells lysate at 50 uM pre incubated for 15 mins followed by ADP acyl phosphate probe addition and measured after 10 mins by LC-MS/MS analysis relative to control; assay type: subcellular; details: time 25.0 min
T1 sequence (whole entry): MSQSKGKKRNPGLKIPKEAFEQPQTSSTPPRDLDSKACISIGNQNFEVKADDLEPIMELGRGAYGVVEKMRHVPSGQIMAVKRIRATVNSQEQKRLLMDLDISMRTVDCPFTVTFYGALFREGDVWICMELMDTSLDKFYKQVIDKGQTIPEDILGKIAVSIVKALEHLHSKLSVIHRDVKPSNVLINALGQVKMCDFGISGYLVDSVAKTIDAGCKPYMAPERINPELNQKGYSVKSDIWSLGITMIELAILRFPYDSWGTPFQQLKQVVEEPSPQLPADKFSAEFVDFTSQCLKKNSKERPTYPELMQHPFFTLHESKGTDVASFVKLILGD

[4] = target: Serine/threonine-protein kinase 38-like (Homo sapiens, UniProt Q9Y2H1); assay: Inhibition of NDR2 in human HeLa cells lysate pre incubated for 15 mins followed by ADP acyl phosphate probe addition and measured after 10 mins by LC-MS/MS analysis; assay type: subcellular
[5] = target: Tyrosine-protein kinase JAK1 (Homo sapiens, UniProt P23458); assay: Inhibition of JAK1 domain 2 in human HeLa cells lysate pre incubated for 15 mins followed by ATP acyl phosphate probe addition and measured after 10 mins by LC-MS/MS analysis; assay type: subcellular
[6] = target: Epidermal growth factor receptor (Homo sapiens, UniProt P00533); assay: Inhibition of EGFR in human HeLa cells lysate at 10 uM pre incubated for 15 mins followed by ATP acyl phosphate probe addition and measured after 10 mins by LC-MS/MS analysis relative to control; assay type: subcellular; details: time 25.0 min
[7] = target: T2, Dual specificity mitogen-activated protein kinase kinase 4 (Homo sapiens) (UniProt P45985); assay: Inhibition of MAP2K4 in human HeLa cells lysate at 10 uM pre incubated for 15 mins followed by ATP acyl phosphate probe addition and measured after 10 mins by LC-MS/MS analysis relative to control; assay type: subcellular; details: time 25.0 min
T2 sequence (whole entry): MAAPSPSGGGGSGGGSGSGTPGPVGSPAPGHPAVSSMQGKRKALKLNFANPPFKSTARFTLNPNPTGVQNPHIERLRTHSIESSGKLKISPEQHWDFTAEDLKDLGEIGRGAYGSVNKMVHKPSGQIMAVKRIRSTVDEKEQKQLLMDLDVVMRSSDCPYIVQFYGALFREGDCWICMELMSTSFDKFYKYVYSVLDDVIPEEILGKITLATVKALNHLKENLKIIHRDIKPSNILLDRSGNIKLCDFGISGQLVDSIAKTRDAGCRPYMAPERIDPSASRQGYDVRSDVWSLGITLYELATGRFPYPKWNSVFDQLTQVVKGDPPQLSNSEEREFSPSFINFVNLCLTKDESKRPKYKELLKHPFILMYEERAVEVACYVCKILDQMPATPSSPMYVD

[8] = target: Serine/threonine-protein kinase Nek1 (Homo sapiens) (UniProt Q96PY6); assay: Inhibition of NEK1 in human HeLa cells lysate at 2 uM pre incubated for 15 mins followed by ATP acyl phosphate probe addition and measured after 10 mins by LC-MS/MS analysis relative to control; assay type: subcellular; details: time 25.0 min
[9] = target: Serine/threonine-protein kinase/endoribonuclease IRE1 (Homo sapiens, UniProt O75460); assay: Inhibition of IRE1 in human HeLa cells lysate at 2 uM pre incubated for 15 mins followed by ADP acyl phosphate probe addition and measured after 10 mins by LC-MS/MS analysis relative to control; assay type: subcellular; details: time 25.0 min
[10] = target: Calcium/calmodulin-dependent protein kinase type 1D (Homo sapiens, UniProt Q8IU85); assay: Inhibition of CAMK1d in human HeLa cells lysate at 2 uM pre incubated for 15 mins followed by ADP acyl phosphate probe addition and measured after 10 mins by LC-MS/MS analysis relative to control; assay type: subcellular; details: time 25.0 min
Outline: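 KiNativ-type profiling in HeLa lysate (5 mg/mL total protein). Lysate preincubated 15 min with inhibitor at 50, 10, 2, 0.8 or 0 μM, then ATP or ADP acylphosphate probe added (5 μM final) for 10 min. Reaction stopped with urea and analysed by targeted MS, using up to four fragment ions per kinase peptide-probe conjugate. % inhibition calculated against untreated lysate. Duplicate reactions.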

[11] = Clearance in Sprague-Dawley rat at 2 mg/kg, po measured up to 8 hrs by LC-MS/MS analysis; assay type: ADME, organism-based; details: in vivo
Outline: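 Sprague-Dawley rats given one intravenous dose or one oral dose of 2 mg/kg. Plasma drug concentrations were followed over time, with samples taken out to 8 hr after dosing. PK parameters (clearance, volume of distribution, half-life, oral bioavailability, Cmax) were calculated from these concentration–time data.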

[12] = target: Cyclin-dependent kinase 10 (Homo sapiens, UniProt Q15131); assay: Inhibition of CDK10 in human HeLa cells lysate at 2 uM pre incubated for 15 mins followed by ATP acyl phosphate probe addition and measured after 10 mins by LC-MS/MS analysis relative to control; assay type: subcellular; details: time 25.0 min; outline: as §1
Lewis lung carcinoma = assay: Antitumor activity against mouse LL2 cells transfected with Ad-BMK1 allografted in C57Bl/6 mouse assessed as reduction tumor growth at 50 mg/kg, ip administered on day 7 post implantation measured after 17 days; assay type: functional, organism-based; details: time 10.0 day
Outline: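 LL/2 cells (1×10^6) were injected s.c. into C57Bl/6 mice; 6 per group. Ad-EV or Ad-BMK1(AEF) was given intratumorally on days 7, 11, 15 and 19. Drug was dosed at 50 mg/kg i.p. twice daily from day 8 to day 20; control groups received carrier solution.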

Calcium/calmodulin-dependent protein kinase type 1D, sequence (Q8IU85 whole entry, looked up, the tested form may be a part): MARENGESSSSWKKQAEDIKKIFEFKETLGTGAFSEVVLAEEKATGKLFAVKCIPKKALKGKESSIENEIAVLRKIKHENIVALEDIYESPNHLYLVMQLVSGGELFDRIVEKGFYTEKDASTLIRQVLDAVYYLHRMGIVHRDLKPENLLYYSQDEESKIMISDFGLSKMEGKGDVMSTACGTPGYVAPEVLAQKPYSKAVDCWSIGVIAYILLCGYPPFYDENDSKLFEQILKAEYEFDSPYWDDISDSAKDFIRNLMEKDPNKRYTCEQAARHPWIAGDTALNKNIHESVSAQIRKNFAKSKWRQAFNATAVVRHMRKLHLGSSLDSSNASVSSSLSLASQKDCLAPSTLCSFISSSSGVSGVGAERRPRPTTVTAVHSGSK
Mitogen-activated protein kinase; ERK1/ERK2 (Homo sapiens), sequence (P27361 whole entry, looked up): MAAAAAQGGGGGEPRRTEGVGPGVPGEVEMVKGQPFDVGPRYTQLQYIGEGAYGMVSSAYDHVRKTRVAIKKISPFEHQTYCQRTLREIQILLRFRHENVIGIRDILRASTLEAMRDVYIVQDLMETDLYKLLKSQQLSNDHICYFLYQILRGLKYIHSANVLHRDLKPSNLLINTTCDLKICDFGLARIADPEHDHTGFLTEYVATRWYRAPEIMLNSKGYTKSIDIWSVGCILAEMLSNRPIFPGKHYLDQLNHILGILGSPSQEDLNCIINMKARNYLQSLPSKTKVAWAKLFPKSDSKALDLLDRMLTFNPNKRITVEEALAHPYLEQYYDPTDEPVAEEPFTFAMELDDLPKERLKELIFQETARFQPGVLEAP
Mitogen-activated protein kinase; ERK1/ERK2 (Homo sapiens), sequence (P28482 whole entry, looked up): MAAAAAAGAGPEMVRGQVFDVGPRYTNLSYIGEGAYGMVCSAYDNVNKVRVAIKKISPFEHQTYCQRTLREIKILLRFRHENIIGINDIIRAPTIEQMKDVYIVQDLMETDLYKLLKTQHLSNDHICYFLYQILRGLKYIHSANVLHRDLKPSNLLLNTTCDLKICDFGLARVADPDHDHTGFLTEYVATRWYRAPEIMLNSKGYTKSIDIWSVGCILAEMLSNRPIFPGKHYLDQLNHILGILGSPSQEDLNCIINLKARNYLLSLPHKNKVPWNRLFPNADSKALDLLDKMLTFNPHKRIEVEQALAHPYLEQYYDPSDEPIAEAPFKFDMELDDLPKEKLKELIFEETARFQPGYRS
Tyrosine-protein kinase JAK1, sequence (P23458 whole entry, the tested form may be a part): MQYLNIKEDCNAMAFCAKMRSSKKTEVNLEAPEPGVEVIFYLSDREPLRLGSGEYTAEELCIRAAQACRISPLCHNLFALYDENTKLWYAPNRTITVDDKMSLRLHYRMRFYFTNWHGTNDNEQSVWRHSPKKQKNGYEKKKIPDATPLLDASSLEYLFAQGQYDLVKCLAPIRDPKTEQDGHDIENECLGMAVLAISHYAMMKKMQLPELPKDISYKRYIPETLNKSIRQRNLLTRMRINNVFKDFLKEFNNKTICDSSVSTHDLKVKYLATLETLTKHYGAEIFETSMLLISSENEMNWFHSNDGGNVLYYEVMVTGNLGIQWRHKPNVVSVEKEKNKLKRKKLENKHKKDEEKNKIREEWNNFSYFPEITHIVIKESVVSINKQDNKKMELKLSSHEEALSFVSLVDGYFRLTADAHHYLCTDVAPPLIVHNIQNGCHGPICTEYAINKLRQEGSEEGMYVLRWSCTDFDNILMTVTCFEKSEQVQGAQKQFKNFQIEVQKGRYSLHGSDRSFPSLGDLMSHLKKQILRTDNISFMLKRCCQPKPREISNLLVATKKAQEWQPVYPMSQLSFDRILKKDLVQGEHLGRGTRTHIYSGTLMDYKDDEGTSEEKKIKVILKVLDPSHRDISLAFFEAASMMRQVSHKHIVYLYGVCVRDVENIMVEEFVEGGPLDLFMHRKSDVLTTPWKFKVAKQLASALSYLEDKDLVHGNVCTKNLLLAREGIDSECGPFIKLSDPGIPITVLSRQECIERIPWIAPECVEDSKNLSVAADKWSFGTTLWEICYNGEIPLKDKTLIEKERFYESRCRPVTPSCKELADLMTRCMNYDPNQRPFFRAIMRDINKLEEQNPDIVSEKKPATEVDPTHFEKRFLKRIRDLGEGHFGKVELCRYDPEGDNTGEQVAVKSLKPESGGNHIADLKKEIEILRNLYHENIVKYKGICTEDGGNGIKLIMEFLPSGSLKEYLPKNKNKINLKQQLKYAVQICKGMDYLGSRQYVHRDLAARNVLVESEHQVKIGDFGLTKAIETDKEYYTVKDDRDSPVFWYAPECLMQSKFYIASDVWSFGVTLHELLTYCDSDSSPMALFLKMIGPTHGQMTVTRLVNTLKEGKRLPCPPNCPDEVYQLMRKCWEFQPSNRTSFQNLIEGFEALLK
Epidermal growth factor receptor, sequence (P00533 whole entry): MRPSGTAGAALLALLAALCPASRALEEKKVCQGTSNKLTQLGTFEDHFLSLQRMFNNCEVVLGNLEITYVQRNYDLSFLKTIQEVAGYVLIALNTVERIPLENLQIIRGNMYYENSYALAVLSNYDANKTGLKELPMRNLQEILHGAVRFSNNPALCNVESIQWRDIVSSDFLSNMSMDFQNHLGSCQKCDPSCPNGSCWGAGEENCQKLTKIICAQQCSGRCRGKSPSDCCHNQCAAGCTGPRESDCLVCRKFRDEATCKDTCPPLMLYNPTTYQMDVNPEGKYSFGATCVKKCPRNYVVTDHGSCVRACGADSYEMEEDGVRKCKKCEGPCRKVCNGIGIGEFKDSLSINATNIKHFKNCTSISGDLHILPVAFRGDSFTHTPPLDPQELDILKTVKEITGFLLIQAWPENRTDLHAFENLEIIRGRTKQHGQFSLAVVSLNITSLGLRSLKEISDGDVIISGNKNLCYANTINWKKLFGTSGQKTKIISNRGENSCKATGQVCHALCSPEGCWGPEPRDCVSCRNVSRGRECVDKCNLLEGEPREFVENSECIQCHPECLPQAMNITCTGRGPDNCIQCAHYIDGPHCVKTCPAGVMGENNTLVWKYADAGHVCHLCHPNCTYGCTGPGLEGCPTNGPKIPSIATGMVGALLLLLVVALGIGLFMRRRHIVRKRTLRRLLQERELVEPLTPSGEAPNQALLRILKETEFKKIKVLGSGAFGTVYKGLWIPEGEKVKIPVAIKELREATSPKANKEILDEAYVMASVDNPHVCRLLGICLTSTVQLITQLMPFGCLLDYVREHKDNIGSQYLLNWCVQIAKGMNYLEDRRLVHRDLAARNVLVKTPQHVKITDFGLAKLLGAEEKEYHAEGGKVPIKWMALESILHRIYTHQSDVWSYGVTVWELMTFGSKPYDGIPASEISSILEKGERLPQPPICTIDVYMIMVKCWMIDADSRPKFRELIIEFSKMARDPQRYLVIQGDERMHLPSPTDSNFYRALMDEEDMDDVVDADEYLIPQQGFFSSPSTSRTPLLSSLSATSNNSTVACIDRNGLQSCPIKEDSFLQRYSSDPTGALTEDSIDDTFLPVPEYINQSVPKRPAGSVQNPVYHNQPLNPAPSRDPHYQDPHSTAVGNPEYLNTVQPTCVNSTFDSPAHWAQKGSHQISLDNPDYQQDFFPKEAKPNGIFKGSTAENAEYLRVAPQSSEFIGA
Serine/threonine-protein kinase 38-like, sequence (Q9Y2H1 whole entry, the tested form may be a part): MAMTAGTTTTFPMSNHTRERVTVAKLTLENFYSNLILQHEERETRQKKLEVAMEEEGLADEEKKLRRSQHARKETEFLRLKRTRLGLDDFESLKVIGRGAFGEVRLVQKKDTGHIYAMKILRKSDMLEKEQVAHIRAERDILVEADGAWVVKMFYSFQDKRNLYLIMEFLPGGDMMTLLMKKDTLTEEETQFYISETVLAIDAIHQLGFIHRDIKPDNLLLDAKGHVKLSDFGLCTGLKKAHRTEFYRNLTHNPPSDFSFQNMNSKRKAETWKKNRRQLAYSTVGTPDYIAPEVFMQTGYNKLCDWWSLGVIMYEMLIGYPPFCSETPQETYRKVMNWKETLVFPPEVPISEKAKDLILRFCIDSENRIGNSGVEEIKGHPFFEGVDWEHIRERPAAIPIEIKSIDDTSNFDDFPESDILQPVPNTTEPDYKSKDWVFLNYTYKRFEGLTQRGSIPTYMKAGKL
Cyclin-dependent kinase 10, sequence (Q15131 whole entry): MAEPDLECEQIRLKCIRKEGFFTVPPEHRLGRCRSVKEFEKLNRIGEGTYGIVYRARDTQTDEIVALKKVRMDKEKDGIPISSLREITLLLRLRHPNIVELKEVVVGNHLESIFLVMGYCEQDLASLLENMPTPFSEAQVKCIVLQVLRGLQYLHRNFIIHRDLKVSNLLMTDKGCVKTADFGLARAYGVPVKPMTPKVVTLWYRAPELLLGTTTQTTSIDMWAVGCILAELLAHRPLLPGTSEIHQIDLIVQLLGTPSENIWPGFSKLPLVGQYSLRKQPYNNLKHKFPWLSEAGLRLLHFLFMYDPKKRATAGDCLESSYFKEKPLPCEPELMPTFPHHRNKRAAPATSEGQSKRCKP
Cyclin-dependent kinase 9, sequence (P50750 whole entry, the tested form may be a part): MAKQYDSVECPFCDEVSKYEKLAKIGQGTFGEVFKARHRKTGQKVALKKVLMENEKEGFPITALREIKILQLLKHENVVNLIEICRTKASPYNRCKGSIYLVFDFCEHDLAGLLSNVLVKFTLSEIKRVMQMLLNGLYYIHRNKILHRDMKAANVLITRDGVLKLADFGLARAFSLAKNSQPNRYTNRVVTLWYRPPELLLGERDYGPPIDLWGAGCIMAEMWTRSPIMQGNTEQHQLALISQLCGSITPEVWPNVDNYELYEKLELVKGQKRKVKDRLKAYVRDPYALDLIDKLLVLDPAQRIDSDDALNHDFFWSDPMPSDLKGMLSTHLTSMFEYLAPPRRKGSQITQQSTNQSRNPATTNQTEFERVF

SMILES: CCOc1cc(N2CCC(O)CC2)ccc1Nc1ncc2c(n1)N(C)c1ccccc1C(=O)N2C
- inhibition [1]: inactive
- inhibition [2]: 0.8%
- inhibition [3]: 9.1%
- pIC50 [4]: < 4.30
- pIC50 [5]: < 4.30
- inhibition [6]: -5%
- inhibition [7]: 3.9%
- inhibition [8]: 6.1%
- inhibition [9]: 16.5%
- inhibition [10]: 4.7%
- CL/F [11]: 26 mL/min/kg
- inhibition [12]: 3.7%
- Activity (Lewis lung carcinoma): Active
